Usually Papp stands for the rate of passage across a membrane or cell layer, normalised by area and donor concentration. For orientation: pKi means −log10 of the Ki, conventionally taken in molar units. As usually defined, the inhibition is the percentage by which the read-out fell short of the control. Usually Tmax stands for the time from dosing to the highest level. The term AUC(0-t) denotes exposure summed from dosing to a finite time, without extrapolation to infinity. High values mean more exposure, low ones less exposure. What is called Cmax is the highest concentration seen after dosing. Usually bioavailability stands for dose-corrected exposure relative to a reference, in per cent. A word on the clearance: it is the rate of elimination divided by the concentration.

The nature of data set [1]: Apparent permeability by PAMPA assay. The class given is ADME.
Data set [2] concerns the target T1, Tyrosine-protein phosphatase non-receptor type 1 (Homo sapiens, UniProt P18031).
T1 sequence (P18031 whole entry): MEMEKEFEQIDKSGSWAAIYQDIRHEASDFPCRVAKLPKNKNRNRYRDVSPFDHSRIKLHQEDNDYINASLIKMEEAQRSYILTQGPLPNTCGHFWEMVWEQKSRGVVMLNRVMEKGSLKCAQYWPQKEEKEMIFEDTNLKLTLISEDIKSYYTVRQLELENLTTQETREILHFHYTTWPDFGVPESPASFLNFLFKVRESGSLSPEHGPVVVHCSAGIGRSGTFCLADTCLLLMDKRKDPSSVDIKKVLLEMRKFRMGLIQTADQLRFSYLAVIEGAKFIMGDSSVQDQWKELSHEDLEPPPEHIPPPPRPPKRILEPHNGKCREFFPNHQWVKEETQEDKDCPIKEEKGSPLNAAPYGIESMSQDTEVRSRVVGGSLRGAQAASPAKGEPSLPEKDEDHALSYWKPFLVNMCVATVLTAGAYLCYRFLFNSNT
Description: Inhibition of human recombinant PTP1B expressed in Escherichia coli using para-nitrophenyl phosphate as substrate preincubated for 30 mins followed by substrate addition measured by […] analysis.

In data set [3] the test system is Liver. Nature of the data set: Metabolic stability of the compound in mouse liver microsomes assessed as metabolic rate at 1 uM after 30 mins by LC-MS-MS analysis. In kind it is ADME, Microsome. The conditions noted are these: 0.5 h. The procedure, abridged:
(§1)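 Mouse and rat liver microsomes, metabolic rate read at 30 min. Stable was defined as metabolic rate <0.1 nmol/min/mg or 80% remaining at 30 min.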

For data set [4], the system named is Liver microsomes. Description: Metabolic stability of the compound in rat liver microsomes assessed as metabolic rate at 1 uM after 30 mins by LC-MS-MS analysis. The class given is ADME, Microsome. The conditions noted are these: 0.5 h. The procedure, abridged: as §1
The target in data set [5] is T2, Tyrosine-protein phosphatase non-receptor type 2 (Homo sapiens) (UniProt P17706).
T2 sequence (whole entry): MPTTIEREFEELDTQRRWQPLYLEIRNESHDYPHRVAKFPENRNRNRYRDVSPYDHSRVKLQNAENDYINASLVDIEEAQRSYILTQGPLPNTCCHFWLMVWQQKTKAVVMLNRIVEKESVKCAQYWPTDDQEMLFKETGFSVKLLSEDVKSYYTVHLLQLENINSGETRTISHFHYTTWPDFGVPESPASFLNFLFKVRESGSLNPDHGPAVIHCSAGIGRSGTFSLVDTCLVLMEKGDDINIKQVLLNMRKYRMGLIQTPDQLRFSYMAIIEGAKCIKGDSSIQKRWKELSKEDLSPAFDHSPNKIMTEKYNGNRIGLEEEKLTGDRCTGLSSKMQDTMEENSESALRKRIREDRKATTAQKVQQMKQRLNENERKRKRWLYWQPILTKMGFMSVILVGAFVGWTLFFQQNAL
Description: Inhibition of TCPTP using para-nitrophenyl phosphate as substrate at 100 uM preincubated for 30 mins followed by substrate addition measured by […] analysis. The essentials:
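TCPTP counter-screen in the same pNPP assay format, tested at 100 µM. Read as percent inhibition.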

Data set [6] is described as follows: Tmax in C57BL/6J mouse at 30 mg/kg, po. The class given is ADME, organism-based. Also noted: dose 30 mg/kg, route oral. The conditions noted are these: in vivo.
A short description of data set [7]: Tmax in C57BL/6J mouse at 3 mg/kg, iv. The class given is ADME, organism-based. Also noted: dose 3 mg/kg, route intravenous. Particulars: in vivo.
Data set [8] in a line: AUC (0 to t) in C57BL/6J mouse at 3 mg/kg, iv. The conditions noted are these: plasma. On the set-up: dose 3 mg/kg, route intravenous. The class given is ADME, organism-based.
Data set [9] is described as follows: Elimination half life in C57BL/6J mouse at 3 mg/kg, iv. Also noted: dose 3 mg/kg, route intravenous. The class given is ADME, organism-based. Particulars: in vivo, read-out: beta t1/2 (converted).
Data set [10] in a line: Cmax in C57BL/6J mouse at 30 mg/kg, po. The class given is ADME, organism-based. Also noted: dose 30 mg/kg, route oral. The conditions noted are these: in vivo.
A short description of data set [11]: Volume of distribution at steady state in C57BL/6J mouse at 3 mg/kg, iv. In kind it is ADME, organism-based. On the set-up: dose 3 mg/kg, route intravenous. The conditions noted are these: in vivo, read-out: Vdss.
Data set [12] in a line: Cmax in C57BL/6J mouse at 3 mg/kg, iv. The class given is ADME, organism-based. On the set-up: dose 3 mg/kg, route intravenous. The conditions noted are these: in vivo.
Data set [13] in a line: Oral bioavailability in C57BL/6J mouse at 30 mg/kg. The class given is ADME, organism-based. Particulars: in vivo.
The nature of data set [14]: AUC (0 to t) in C57BL/6J mouse at 30 mg/kg, po. The class given is ADME, organism-based. Particulars: plasma. On the set-up: dose 30 mg/kg, route oral.
The target in data set [15] is T3, Tyrosine-protein phosphatase non-receptor type 1 (Homo sapiens) (UniProt P18031).
T3 sequence (whole entry): T1 sequence (P18031 whole entry)
Nature of the data set: Non-competitive inhibition of human recombinant PTP1B-mediated para-nitrophenyl phosphate hydrolysis preincubated for 30 mins measured by spectrophotometric analysis.

A short description of data set [16]: Clearance in C57BL/6J mouse at 3 mg/kg, iv. Also noted: dose 3 mg/kg, route intravenous. The class given is ADME, organism-based. The conditions noted are these: in vivo.
Data set [17] is described as follows: Apparent permeability across human Caco2 cells. In kind it is ADME, cell-based. The conditions noted are these: Caco-2. (Passage across Caco-2 layers is used to estimate intestinal permeability.)

Molecules are shown by their SMILES. pKi: −log10 of the molar value. Active and inactive are the calls of the source. Bounds are passed on as bounds.

In the case of `COc1ccc(-c2noc(C(Cc3ccc(-c4cc(C(=O)O)on4)cc3)c3ccc(F)cc3)n2)cc1` (stereo not drawn), the Papp in data set [1] came out at 4 ×10⁻⁶ cm/s. Further, the negative logarithm of the Ki (pKi) in data set [2] is 6.40. Moreover, the Drug metabolism in data set [3] was determined as 0 nmol/min/mg; in data set [4], 0.01 nmol/min/mg. In data set [5], this compound yielded an inhibition below 10%.

Take `COc1ccc(C(Cc2ccc(-c3cc(C(=O)O)on3)cc2)c2nc(-c3ccc(Cl)cc3)no2)cc1` (stereo not drawn): the values for the Tmax in data set [6] and in [7] were 1 h and 4.98 min, respectively. In addition, the apparent permeability (Papp) in data set [1] amounted to 48 ×10⁻⁶ cm/s. In addition, the values for the exposure AUC(0-t) in data set [8] and in [14] were 0.98 µM·h and 3.6 µM·h, respectively. In addition, the pKi in data set [2] was 6.52. The half-life in [9] was 1.08 h. Also, the peak concentration (Cmax) in data set [10] amounted to 1340 nM; in data set [12], 1870 nM. Also, the Drug metabolism in [3] was determined as 0 nmol/min/mg; in data set [4] it was 0.03 nmol/min/mg. Moreover, in data set [11], the Vd came out at 4 L/kg. In addition, the bioavailability in data set [13] was 36%. Moreover, the inhibition result in data set [15] is “Active”. Further, the clearance in [16] was found to be 99 mL/min/kg. The inhibition in [5] is below 10%.

Turning to `COc1ccc(C(Cc2ccc(-c3nc(C(=O)O)cs3)cc2)c2nc(-c3cccc(F)c3)no2)cc1` (stereo not drawn), the Papp in data set [1] is 6 ×10⁻⁶ cm/s. Also, the negative-log Ki (pKi) in [2] is 6.30. Also, the Drug metabolism came out at 0 nmol/min/mg in [3] and 0.04 nmol/min/mg in data set [4].

Consider `O=C(O)c1csc(-c2ccc(CC(C(=O)c3ccc(F)c(F)c3)c3ccc(F)cc3)cc2)n1` (stereo not drawn), for which, in data set [2], the pKi was 5.74.

On to `O=C(O)c1cc(-c2ccc(CC(C(=O)c3ccccc3)c3ccccc3)cc2)n[nH]1` (stereo not drawn), for which, in [2], the pKi is 4.79.

For the compound `O=C(O)c1onc(-c2ccc(CC(C(=O)c3ccccc3)c3ccccc3)cc2)c1C(=O)O` (stereo not drawn), the negative-log Ki (pKi) in [2] was 4.40.

For the compound `O=C(O)c1coc(-c2ccc(CC(C(=O)c3ccccc3)c3ccccc3)cc2)n1` (stereo not drawn), the pKi in [2] is 5.11.

Take `O=C(O)c1ccc(-c2ccc(CC(C(=O)c3ccccc3)c3ccccc3)cc2)[nH]1` (stereo not drawn): the pKi in data set [2] was 5.54.

As for `Cn1nc(-c2ccc(CC(C(=O)c3ccccc3)c3ccccc3)cc2)cc1C(=O)O` (stereo not drawn), in data set [2], the negative-log Ki (pKi) was 5.11.

As for `O=C(O)C1CC(=O)N(c2ccc(CC(C(=O)c3ccccc3)c3ccccc3)cc2)C1` (stereo not drawn), in [2], the negative-log Ki (pKi) is 5.11.

Take `O=C(O)c1cc(-c2ccc(CC(C(=O)c3cc(F)cc(F)c3)c3ccc(F)cc3)cc2)no1` (stereo not drawn): in [2], the negative logarithm of the Ki (pKi) is 5.62.

With `O=C(O)C1CCN(c2ccc(CC(C(=O)c3ccccc3)c3ccccc3)cc2)C1=O` (stereo not drawn), the pKi in [2] was 5.29.

For the compound `O=C(O)c1cc(-c2ccc(CC(C(=O)c3ccc(F)c(F)c3)c3ccc(F)cc3)cc2)no1` (stereo not drawn), the apparent permeability coefficient (Papp) in data set [1] was found to be 16 ×10⁻⁶ cm/s. For the same compound, the pKi in [2] was 5.85. Besides, the Drug metabolism in data set [3] stood at 0 nmol/min/mg; in [4], 0.01 nmol/min/mg.

For `COC(=O)c1c(O)cccc1OC/C=C/c1ccc(F)c(-c2cc(C(=O)O)no2)c1`, the apparent permeability (Papp) in data set [17] was above 1 ×10⁻⁶ cm/s.

Consider `O=C(O)c1csc(-c2ccc(CC(C(=O)c3ccccc3)c3ccccc3)cc2)n1` (stereo not drawn), for which the Papp in data set [1] was 85 ×10⁻⁶ cm/s. The pKi in data set [2] was 5.92. For the same compound, the Drug metabolism in [3] is on record as 0.05 nmol/min/mg; in [4], 0.02 nmol/min/mg.

Regarding `O=C(O)c1csc(-c2ccc(CC(c3ccc(F)cc3)c3nc(-c4cccc(F)c4)no3)cc2)n1` (stereo not drawn), the Papp in [1] was determined as 10 ×10⁻⁶ cm/s. Also, the pKi in data set [2] is 6.30. Besides, the Drug metabolism is 0 nmol/min/mg in data set [3] and 0.01 nmol/min/mg in data set [4].

On to `O=C(O)c1cc(-c2ccc(CC(C(=O)c3ccc(F)cc3)c3ccc(F)cc3)cc2)no1` (stereo not drawn), for which the Papp in data set [1] worked out at 8 ×10⁻⁶ cm/s. Besides, the negative-log Ki (pKi) in data set [2] is 5.82. Also, the Drug metabolism in [3] is listed as 0.01 nmol/min/mg; in [4] it was 0.02 nmol/min/mg.

Take `O=C(O)c1cc(-c2ccc(CC(C(=O)c3ccccc3)c3ccccc3)cc2)no1` (stereo not drawn): in data set [1], the Papp was determined as 103 ×10⁻⁶ cm/s. Besides, the pKi in data set [2] is 5.96. Also, the Drug metabolism came to 0.06 nmol/min/mg in data set [3] and 0.02 nmol/min/mg in data set [4]. The compound further came in with an inhibition in data set [5] below 10%.

As to `O=C(O)c1csc(-c2ccc(CC(C(=O)c3ccc(Cl)cc3)c3ccc(F)c(F)c3)cc2)n1` (stereo not drawn), the pKi in data set [2] was 6.22. This compound registered an inhibition in [5] below 10%.

For `O=C(O)c1cc(-c2ccc(CC(c3ccccc3)c3nc(-c4ccccc4)no3)cc2)no1` (stereo not drawn), the values for the Tmax in [6] and in [7] were 1 h and 4.8 min, respectively. Also, the apparent permeability coefficient (Papp) in [1] was 45 ×10⁻⁶ cm/s. Further, the area under the curve AUC(0-t) was 1.8 µM·h in data set [8] and 13 µM·h in data set [14]. In addition, in data set [2], the pKi was 5.40. The half-life in data set [9] is 1 h. The Cmax in [10] came out at 7200 nM; in [12], 1500 nM. For the same compound, the Drug metabolism in data set [3] amounted to 0.04 nmol/min/mg; in data set [4] it was 0.03 nmol/min/mg. For the same compound, the Vd in [11] amounted to 4.8 L/kg. In data set [13], the bioavailability turned out to be 70%. Besides, in data set [16], the clearance worked out at 63 mL/min/kg. The inhibition in data set [5] was below 10%.

On to `O=C(O)c1cc(-c2ccc(CC(C(=O)c3ccc(Cl)cc3)c3ccc(F)c(F)c3)cc2)no1` (stereo not drawn), for which the results for the Tmax in data set [6] and in data set [7] were 1 h and 4.98 min, respectively. Besides, the apparent permeability (Papp) in data set [1] was 168 ×10⁻⁶ cm/s. Further, the AUC(0-t) is 2.4 µM·h in data set [8] and 3 µM·h in [14]. The pKi in data set [2] is 6.10. Moreover, the half-life in data set [9] is 1.9 h. Also, the results for the Cmax in data set [10] and in [12] were 1900 nM and 4500 nM, respectively. The Drug metabolism in data set [3] and in data set [4] was 0 nmol/min/mg throughout. In data set [11], the Vd came to 4 L/kg. In [13], this compound gave a bioavailability of 13%. The clearance in data set [16] turned out to be 38 mL/min/kg. The compound further yielded an inhibition in data set [5] below 10%.

Values taken from ChEMBL document CHEMBL2016483, “Discovery of novel and potent heterocyclic carboxylic acid derivatives as protein tyrosine phosphatase 1B inhibitors” (Bioorg Med Chem Lett, 2012).
